# A selection: hits, their analogues and other compounds. The true share with any hit is near 1.8%.
# TCR-CD3 inh = human TCR-CD3 binding inhibition | inhibition, % at 9.4 µM | TAMRA-labeled TCR probe fluorescence, biochemical | 360,000 compounds, 0.37% hits; in the data active means inhibition above about 19%;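 further: recombinant mutant TCR 2C K166C tagged with TAMRA read by polarization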
# DDE Tn6 FP inh = inhibitors of Tn6 peptide binding to human fibrin DD(E); AID 720509; 370,000 compounds, 0.21% hits; Fibrin DD(E) TRITC-Tn6 fluorescence polarization displacement; inhibition, % at 8.3 µM; P02675;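 active means inhibition above a per-campaign cutoff: mean of compounds within control limits plus 3 SD, cut at about 15% in these data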
# Target sequence (P02675 whole entry, looked up): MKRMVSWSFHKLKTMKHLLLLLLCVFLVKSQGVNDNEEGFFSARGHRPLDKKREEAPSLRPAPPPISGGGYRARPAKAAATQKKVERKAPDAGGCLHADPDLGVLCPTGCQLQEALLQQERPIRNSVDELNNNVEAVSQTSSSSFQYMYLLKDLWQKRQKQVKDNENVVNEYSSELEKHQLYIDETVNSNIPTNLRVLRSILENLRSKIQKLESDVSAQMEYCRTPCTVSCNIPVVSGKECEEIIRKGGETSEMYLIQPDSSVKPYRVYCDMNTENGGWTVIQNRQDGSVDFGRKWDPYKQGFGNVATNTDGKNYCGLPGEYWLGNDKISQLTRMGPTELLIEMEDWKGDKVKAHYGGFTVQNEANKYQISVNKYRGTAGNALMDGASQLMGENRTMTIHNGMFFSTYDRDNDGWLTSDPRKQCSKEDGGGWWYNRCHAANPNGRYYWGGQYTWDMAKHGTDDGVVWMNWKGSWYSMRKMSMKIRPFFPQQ
# HTRA1 inhibitor = blocks human HTRA1 serine peptidase | Q92743 | recombinant HTRA1, FP-rhodamine activity-based probe, fluorescence polarization | inhibition, % at 5.96 µM | 340,000 compounds, 0.5% hits | AID 504803; in the data active means inhibition above about 36%
# DDE Tn7 FP inh = inhibitors of Tn7 peptide binding to human fibrin DD(E). P02675. inhibition, % at 8.3 µM. 370,000 compounds, 0.13% hits. FP displacement of FITC-Tn7 peptide from fibrin DD(E); 0% = median of compound wells per plate;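 active means inhibition above the mean of compounds falling within the control limits plus 3 SD of them, cut at about 14% in these data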
#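 Assay system: Fibrin-DD(E) protein isolated from polymerized human fibrin clots; read-out basis: percent inhibition; medium: Tris/NaCl/CaCl2 buffer, pH 7.8; signal: FP measurement; incubation: 10 min plus 3 h, room temperature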
# SIAE primary = human SIAE inhibition, primary screen; SIAE FP-Rh probe binding, fluorescence polarization; inhibition, % at 9.66 µM; 370,000 compounds, 0.69% hits;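 active means inhibition above a cutoff: mean of compounds within the control limits plus 3 SD of those, cut at about 17% in these data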
# ABHD4 inh = inhibitors of mouse ABHD4; Q8VD66; purified mABHD4, FP-Rh probe fluorescence polarization; inhibition, % at 8.92 µM; 370,000 compounds, 0.54% hits; AID 720543;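 active means inhibition exceeding the mean over every tested compound plus 3 SD, cut at about 30% in these data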
#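 Doses – 8.92 µM, single dose · Material – wild-type mouse ABHD4 protein · Replication – single well per compound (singlicate) · Measure – percent inhibition of probe binding, normalized to plate controls · Schedule – 45 min compound pre-incubation plus 60 min probe step, 25 °C · Detection – fluorescence polarization with parallel and perpendicular emission, 525/598 nm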
# ABHD4 confirm = ABHD4 (mouse) inhibition, FP confirmation; shares compounds with ABHD4 inh; 1,800 compounds, 55% hits; inhibition, % at 8.92 µM; purified mABHD4, FP-Rh probe fluorescence polarization; AID 720658;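 active means mean inhibition across replicates above the hit cutoff set in the primary screen, cut at about 30% in these data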
# Numbers stand for hits; . = inactive; / = no result given; ! = a repeat was not active.
SMILES,TCR-CD3 inh,DDE Tn6 FP inh,HTRA1 inhibitor,DDE Tn7 FP inh,SIAE primary,ABHD4 inh,ABHD4 confirm
CC1=CC2(O)OCCN(CCO)C2=CC1=O (configuration not stated),.,.,.,.,.,30.2,.
CCCC(C(=O)O)N1C(=O)/C(=C2\C(=O)N(C)c3ccccc32)SC1=S (configuration not stated),.,.,.,.,.,41.0,58.4
[O-]/C(=C(\C(=S)Nc1cccc2ccccc12)[n+]1ccccc1)c1ccc(Cl)s1,.,.,.,.,.,.,/
CCOc1ccc(-n2c(SCC(=O)Nc3ccc4cn[nH]c4c3)nnc2-c2ccncc2)cc1,/,.,/,.,.,.,/
CCCCNc1c(-c2ccc(OC)c(SC(C)CC)c2)nc2ccc(C)cn12 (configuration not stated),.,.,.,.,.,34!,38
COc1cc(C=Nn2c(-c3ccc(F)cc3)n[nH]c2=S)ccc1OCc1ccccc1,/,.,/,.,.,.,/
COc1cccc2c(=O)c3c(oc12)CCCC3,.,.,.,.,.,.,/
CN(CCOC(=O)c1cccs1)C1CN(Cc2cn(Cc3ccccc3Cl)nn2)S(=O)(=O)C1 (configuration not stated),/,.,/,.,.,.,/
CCOc1ccc2[nH]c3c(NCCC(C)C)ncnc3c2c1,.,.,.,.,.,38.9,39.0
Nc1nc(-c2ccc(NC(=O)c3ccco3)cc2)cs1,.,.,.,.,.,.,/
CC1CCN(c2ccccc2NC(=O)c2ccc(N3CCOCC3)c([N+](=O)[O-])c2)CC1,.,.,.,.,.,.,/
O=C(NNc1nc2ccccc2s1)Nc1ccc(F)cc1,.,.,.,.,.,38.0,.
COC(=O)[C@]12C[C@H](CC(=O)NCC3CCCCC3)C(=O)N(Cc3cccc4ccccc34)C1=C[C@H](C1CCCC1)O[C@@H]2C,/,.,/,.,.,.,/
CCC(C)NC(=O)CNc1nnnn1-c1ccccc1 (configuration not stated),/,.,/,.,.,.,/
Cc1cc(OCC(C)CN2CCC(C(O)(c3ccccc3)c3ccccc3)CC2)ccc1Br (configuration not stated),/,.,/,.,.,.,/
O=c1c(-c2ccco2)nc2ccccc2n1C(c1ccccn1)c1nc2ccccc2[nH]1 (configuration not stated),.,.,/,.,.,37.6,.
CC(C)N1CC2(CC(c3ccccc3C(F)(F)F)=NO2)CN1C(=O)c1ccco1 (configuration not stated),.,.,.,.,.,31,.
COc1ccc(OC)c(NC(=O)Nc2ccc(O)c3ccccc23)c1,.,.,.,.,.,33.0,40.8
CC1CCN(c2ccc(C(=O)O)cc2NS(=O)(=O)c2ccccc2[N+](=O)[O-])CC1,/,.,/,.,.,43.9,42.3
N#Cc1cccc(NC(=O)Nc2cccs2)c1,.,.,.,.,.,.,/
NC(=S)NN=Cc1nccc2c(N)cccc12,.,.,.,.,.,36.4,43.8
Cc1cc(C(=O)O[C@H]2CCC[C@@]3(C(=O)N(Cc4ccccc4)c4ccccc43)[C@H]2NC(=O)CCc2ccccc2)no1,/,.,/,.,.,.,/
C=CCN(CC#Cc1ccc(C(F)(F)F)cc1)Cc1ccc(OC)cc1OC,/,.,/,.,.,.,/
NC(Cc1ccc(Cl)cc1)c1csc(Nc2ccc(C(F)(F)F)cn2)n1 (configuration not stated),.,.,/,.,.,32,30
CCCCCOc1ccc(Br)cc1CSC(=N)N,.,.,.,.,.,40,49
O=C1NCN(c2ccccc2)C12CCN(CCCC(c1ccc(F)cc1)c1ccc(F)cc1)CC2,.,.,.,.,.,31.9,37.0
Cc1cc(-c2ccc3c(c2)COc2c4ccccc4nn2-3)on1,.,.,.,.,.,30.8,.
Cn1c(CNc2ccc(O)cc2)nc2ccccc21,.,.,.,.,.,57.5,.

# From PubChem
